Bioassay records (PubChem)
HCV core dimer = inhibitors of HCV core protein dimerization, primary screen, biochemical, TR-FRET, high-throughput | TR-FRET GST/Flag-core106 dimerization, 1536-well | inhibition, % at 5 µM | 300,000 tested, 0.33% active | AID 1899, 2009;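 active means inhibition above the mean of all tested compounds plus 3 SD, set per screening campaign, cut at about 45% in these data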
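Test system: GST/Flag-tagged HCV core106 proteins; Medium: KF-containing HEPES buffer, pH 7.45, DTT, CHAPS, BSA; Times: compound-protein-antibody incubation 4 h at 22.5 °C; Detection: TR-FRET 671 and 617 nm emission; Benchmarks: wells lacking GST-core106 and wells with excess unlabelled core106.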
FID counter = compounds displacing fluorescent DNA intercalator, primary screen, artefact control for HCV NS3 helicase inhibitor project, biochemical, FID fluorescence; DNA fluorescent intercalator displacement; inhibition, % at 7.9 µM; 290,000 tested, 0.17% active; AID 1845, 2009; in the data active means inhibition above about 37%;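 further: 0% = vehicle and 100% = reference compound; higher means more ethidium bromide displaced from hairpin DNA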
DAGLB inhibitor = DAGLB lipase inhibitors, primary screen, biochemical, fluorescence, HTS; Diacylglycerol lipase-beta (Homo sapiens), Q8NCG7; HEK293T DAGLB membrane lysate, EnzChek fluorogenic substrate; inhibition, % at 5.17 µM; 340,000 tested, 0.059% active; AID 504411, 2011; in the data active means inhibition above about 34%;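 further: 0% = enzyme with vehicle and 100% = wells lacking enzyme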
NS3 helicase inh = inhibitors of HCV NS3 helicase, primary screen, biochemical, Cy5 molecular beacon fluorescence; NS3 helicase DNA unwinding; inhibition, % at 10.9 µM; 290,000 tested, 0.56% active; AID 1800, 2009;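 active means inhibition above the mean of all tested compounds plus 3 SD, set per campaign, cut at about 35% in these data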;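 further: 0% = DMSO wells and 100% = thioflavine S control wells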
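Assay system – hepatitis C virus NS3 helicase domain fragment enzyme · Buffer or medium – MOPS pH 6.5, MgCl2, DTT, Tween20, BSA · Reagent – Cy5/quencher beacon DNA duplex and ATP to start · Compound – single 10.9 µM dose · Timing – 1 h at 25 °C · Technique – Cy5 beacon fluorescence read at start and 1 h · Measure – % inhibition of unwinding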
GPR7 antagonist = GPR7 receptor antagonists, primary screen, cell-based, fluorescence, single concentration; Neuropeptides B/W receptor type 1 (Homo sapiens), P48145; GPR7-expressing cells, fluorescence antagonist assay; inhibition, % at 4.4 µM; 290,000 tested, 1.1% active; AID 1861, 2009; in the data active means inhibition above about 16%, passing the limit was not always enough;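 further: cells stimulated with the agonist NPW; 0% = agonist with vehicle and 100% = vehicle without agonist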
Target sequence (P48145 whole entry, looked up): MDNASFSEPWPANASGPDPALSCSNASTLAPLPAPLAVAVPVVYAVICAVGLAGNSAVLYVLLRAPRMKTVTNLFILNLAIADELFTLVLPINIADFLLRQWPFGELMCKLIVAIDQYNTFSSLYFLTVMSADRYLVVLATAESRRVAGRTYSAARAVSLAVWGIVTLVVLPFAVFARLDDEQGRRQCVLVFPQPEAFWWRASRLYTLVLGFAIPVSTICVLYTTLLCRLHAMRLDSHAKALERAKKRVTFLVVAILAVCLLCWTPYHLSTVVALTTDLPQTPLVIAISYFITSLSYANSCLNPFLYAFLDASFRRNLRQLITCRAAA
GRK2 inh = compounds blocking aptamer binding on GRK2 – biochemical, human GRK2, bead flow cytometry, HTS, primary screen | 330,000 tested, 0.59% active | AID 488847, 2010 | FAM-aptamer displacement from GRK2 | Beta-adrenergic receptor kinase 1 (Homo sapiens), P25098 | inhibition of aptamer binding, % at 10 µM;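 active means inhibition of aptamer binding above 40%, roughly 3 SD of noise, on plates passing a quality check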;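 further: median bead fluorescence of bound FAM aptamer so fluorescent compounds give negative values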
* marks the source's active call; other numbers are inactive results; · = no result given. A selection: hits, their analogues and other compounds. The true share with any hit is near 2.2%.

SMILES	HCV core dimer	FID counter	DAGLB inhibitor	NS3 helicase inh	GPR7 antagonist	GRK2 inh
CCOc1ccc2nc(N/C(N)=N/C(=S)Nc3ccc(C)c(C)c3)nc(C)c2c1	12.2	-1.7	-5.1	1.1	-8.0	94.0*
CCn1c(SCC(=O)Nc2sc3c(c2C(N)=O)CCC(C)C3)nnc1-c1ccco1 (stereo unspecified)	56.2*	-29.8	10.4	32.1	-2.3	0.0
NS(=O)(=O)c1ccc(N=Nc2ccc(O)c3ncccc23)cc1	-20.9	3.8	25.1	7.8	-2.6	0.0
COc1ccc(S(=O)(=O)c2nnn(-c3cccc(Cl)c3)c2N)cc1	3.2	-13.2	-4.6	-11.2	20.3*	0.0
CCn1cc(C(=O)NCCN(C)C)c(=O)c2cc(F)c(N3CCN(C)CC3)cc21	5.4	56.2*	-1.5	15.5	-10.3	1.0
Cc1cc(O)c2c(c1)C(=O)[C@@]13Oc4c5c(c(O)c6c(O)cc(C)cc46)C(=O)C[C@H](O)[C@H]5[C@@H]1[C@@H](O)CC(=O)C3=C2O	·	·	8.3	·	·	·
CCC(=O)NCCc1nc2cc(NC(=O)c3ccccc3Cl)ccc2n1C	·	-6.9	-1.8	10.1	-11.4	0.0
CN(CC(=O)Nc1ccc(F)cc1)C(=O)c1cc(-c2ccco2)nc2ccccc12	50.1*	·	5.3	·	·	8.0
O=C(CSc1cn[nH]n1)Nc1ccccc1C(F)(F)F	-2.9	-1.4	-0.4	-4.1	-6.2	2.0
O=C(Nc1ccc(Cl)c(Cl)c1)Nc1nnc(-c2ccncc2)s1	87.4*	-3.4	0.8	15.3	-6.5	1.0
COc1ccc(NC(=O)Cn2cc(S(=O)(=O)Cc3ccccc3)c3ccccc32)c(OC)c1	52.0*	-19.8	-1.1	-0.6	-1.9	2.0
Cc1cccn2c(=O)c3cc(C(=O)NC4CCCC4)c(=N)n(CCCN4CCOCC4)c3nc12	6.3	41.4*	0.1	7.7	7.4	1.0
CCCC(=O)OCCNc1cc(Sc2nc3ccccc3[nH]2)c2nonc2c1[N+](=O)[O-]	2.3	9.9	0.7	-57.4	25.3*	1.0
CCCC(=O)Nc1ccc2c(c1)nc(CCN1CCC(C)CC1)n2C	·	·	4.8	·	·	·
Cc1cc(C)n2nc(SCc3cc(=O)oc4cc(O)ccc34)nc2n1	73.9*	-9.8	·	3.3	1.0	0.0
C/C(=N\NC(=O)Nc1ccccc1)c1ccc2ccccc2c1	4.1	-4.5	-12.4	-13.1	-10.3	100.0*
COc1ccc(OC)c(Nc2nc(NCCCN(C)C)nc(N)c2[N+](=O)[O-])c1	-6.5	40.7*	1.2	-21.5	-12.4	0.0
CCOC(=O)c1c(-c2ccc(-c3ccccc3)cc2)csc1NC(=O)C1C2CCC(O2)C1C(=O)O (stereo unspecified)	46.4*	-32.8	12.4	18.8	-5.9	0.0
Cc1cc(/C=N/NC(=O)Cn2c3ccccc3c(=O)c3ccccc32)c(C)n1-c1ccccc1	62.1*	-6.4	-1.0	19.9	11.8	0.0
C#CCn1c(=NC(=O)c2sc3ccccc3c2Cl)sc2cc(S(N)(=O)=O)ccc21	66.1*	-5.3	3.5	4.2	-0.9	0.0
CC1(C)CC(O)(CNCc2ccc3c(c2)OCO3)CCO1 (stereo unspecified)	0.0	0.9	-2.4	11.0	-3.4	0.0
Cc1ccc(NC(=O)CN(C)C(=O)c2cc(-c3ccco3)nc3ccccc23)cc1	64.8*	·	3.4	·	·	83.0*
Oc1ccc(C[C@@H]2CNCCN2CCc2cc(C(F)(F)F)cc(C(F)(F)F)c2)cc1	-14.9	·	-2.8	·	·	0.0
COc1ccc(NC(=O)CS(=O)(=O)c2cn(CC(=O)N(C(C)C)C(C)C)c3ccccc23)c(OC)c1	2.4	-39.4	-2.8	-13.2	-2.6	0.0
Cc1cccc2sc(N(CCCN(C)C)C(=O)c3sc4ccccc4c3Cl)nc12	4.0	4.0	-4.0	-10.3	-5.2	0.0
SMILES	HCV core dimer	FID counter	DAGLB inhibitor	NS3 helicase inh	GPR7 antagonist	GRK2 inh
O=c1c2c(ncn2C2CCCC2)n(Cc2ccccc2)c(=O)n1CCOc1ccccc1	11.2	-16.0	-6.3	-14.4	-7.6	0.0
CN(C(=O)c1cc([N+](=O)[O-])ccc1NCc1cccnc1)c1ccccc1	1.6	-13.8	-0.7	4.3	-0.6	0.0
COc1ccc(-c2cc3nc(C)cc(N4CC(C)CC(C)C4)n3n2)cc1 (stereo unspecified)	1.1	-2.5	-9.1	-4.2	-15.3	0.0
COc1ccc(/C=C/C(=O)Oc2cccc(/C=N/NC(=O)c3cccc(F)c3)c2)cc1	23.1	-2.7	-8.3	6.2	18.5*	3.0
CC(=O)Nc1ccc(-c2cc3ccccc3o2)cc1	-2.0	4.2	1.4	6.6	19.8*	0.0
Cc1c(C)n(CCN(C)C)c2ccc(C(=O)OCCN(C)C)cc12	-3.5	62.4*	1.8	16.3	-10.1	0.0
COc1ccc(/C=C2/CSC/C(=C/c3ccc(OC)c(OC)c3)C2=O)cc1OC	·	·	-2.2	·	·	·
O=C1OCC(c2ccccc2)=C1c1ccccc1	-4.4	-9.1	-1.2	-1.2	-21.7	0.0
Cc1[nH]nc2c(=S)[nH]c(=O)[nH]c12	·	·	-0.6	·	·	·
O=C([O-])c1cc(-c2ccccc2)cc(-c2ccccc2)[n+]1Cc1ccccc1	2.3	·	·	·	·	4.0
COc1ccc(-n2nc(C(=O)NCC(=O)NC(C)C)c3ccccc3c2=O)c(OC)c1	-6.2	-11.9	-1.8	6.1	6.8	0.0
COc1ccc(NC(=O)N2C3CCCC2CC(NC(=O)c2ccccc2)C3)cc1 (stereo unspecified)	0.4	-13.6	0.1	2.2	0.3	1.0
COc1ccccc1Oc1coc2c(CN3CCOCC3)c(O)ccc2c1=O	-0.6	-6.5	-2.6	-4.1	-12.2	2.0
O=C/C=C/c1coc2ccc3ccccc3c2c1=O	7.2	3.2	·	3.1	-13.4	0.0
CN(C)Cc1cc(C(C)(C)c2cc(CN(C)C)c(O)c(CN(C)C)c2)cc(CN(C)C)c1O	-0.1	38.1*	-1.3	-1.3	-2.3	0.0
CCOC(=O)c1ccc(S(=O)(=O)NNC(=O)COc2ccc(C)cc2)cc1	0.8	-5.3	-0.9	-1.5	3.3	92.0*
COC(=O)C[C@H]1C[C@H]2c3cc(NC(=O)C4CCOCC4)ccc3O[C@H]2[C@H](CO)O1	·	·	-1.2	·	·	·
Cn1ccnc1C(O)c1cccc(OCc2ccccc2)c1 (stereo unspecified)	-1.2	-0.8	-0.3	3.4	-9.0	0.0
CC(C)COP(=O)(OCC(C)C)C(Nc1ccccc1)c1ccc(F)cc1 (stereo unspecified)	5.8	-32.2	-6.9	-8.8	18.3*	0.0
CCCCCCCCCC[n+]1cccc2c3ccccc3ccc21	·	9.8	7.9	-39.1	69.9*	·
COc1ccc(N2Cc3cccc(C(=O)N4CCN(C(=O)c5ccco5)CC4)c3C2=O)cc1	85.4*	-19.8	3.5	5.7	-6.2	34.0
